Laboratory results: ChEMBL document CHEMBL4834419 (J Med Chem, 2021)
Converted amounts (≈) assume the structure as drawn. Blank lines part the entries; values can stand above or below the molecule they belong to. The source made the active and inactive calls. No cut-off for these calls is given here.

How the values were obtained:
[1] = Plasma concentration in mouse at 10 mg/kg, po measure after 3 hrs; format: ADME, organism-based
Outline: (§1)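 Mice, n = 3, received a single oral dose of 10 mg/kg in water with 1% hydroxypropyl methylcellulose/Tween 80 (99:1). Tail-vein blood was drawn at 30 and 60 min and tissue collected at 3 h. Compound was quantified by LC−MS and PK derived by noncompartmental analysis.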

[2] = molecular target: T1, Retinoic acid receptor RXR-gamma (Homo sapiens, UniProt P48443); assay: Agonist activity at human RXRgamma transfected in human HEK293T cells co-expressing pFR/pRL-Luc incubated for 14 to 16 hrs by hybrid reporter gene assay; format: cell-based
T1 sequence (P48443 whole entry): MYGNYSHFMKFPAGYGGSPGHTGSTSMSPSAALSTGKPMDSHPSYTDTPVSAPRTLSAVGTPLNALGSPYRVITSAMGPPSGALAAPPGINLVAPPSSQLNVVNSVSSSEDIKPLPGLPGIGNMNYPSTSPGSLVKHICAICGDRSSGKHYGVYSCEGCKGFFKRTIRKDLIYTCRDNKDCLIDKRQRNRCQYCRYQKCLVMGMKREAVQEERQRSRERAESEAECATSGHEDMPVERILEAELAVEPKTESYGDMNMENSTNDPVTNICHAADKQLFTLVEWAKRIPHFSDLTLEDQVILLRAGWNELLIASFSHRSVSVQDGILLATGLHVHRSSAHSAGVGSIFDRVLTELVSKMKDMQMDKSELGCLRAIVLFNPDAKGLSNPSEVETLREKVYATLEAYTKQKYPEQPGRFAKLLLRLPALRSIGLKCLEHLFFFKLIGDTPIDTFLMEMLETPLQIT

HepG2 [3] = assay: Cytotoxicity against human HepG2 cells assessed as reduction in cell viability up to 100 uM incubated for 48 hrs by WST-1 assay; format: cell-based; settings: hepg2, 48 h
Outline: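 HepG2 cells were seeded at 3 × 10⁴/well and grown 24 h. Medium was then switched to DMEM with 1% FCS containing compound in 0.1% DMSO; 0.1% DMSO alone was the negative control. After 48 h, WST-1 was added and absorbance read at 450/620 nm after 45 min. Four experiments in duplicate.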

[4] = Metabolic stability in Sprague-Dawley rat liver microsomes assessed as compound degradation at 10 uM incubated for 60 min by HPLC analysis; format: ADME; settings: 1 h
Outline: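 Compound at 10 μM final in 0.1 M phosphate, pH 7.4, was preincubated 5 min at 37 °C with an NADPH-regenerating system. Sprague-Dawley rat liver microsomes were then added. Reactions were stopped with ice-cold methanol at 0, 15, 30 and 60 min and remaining compound quantified by HPLC against an external calibration. Controls: no NADPH, heat-inactivated microsomes. Three independent experiments.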

[5] = molecular target: T2, Retinoic acid receptor RXR-alpha (Homo sapiens, UniProt P19793); assay: (§2) Agonist activity at human RXRalpha transfected in human HEK293T cells co-expressing pFR/pRL-Luc incubated for 14 to 16 hrs by hybrid reporter gene assay; format: cell-based
T2 sequence (P19793 whole entry): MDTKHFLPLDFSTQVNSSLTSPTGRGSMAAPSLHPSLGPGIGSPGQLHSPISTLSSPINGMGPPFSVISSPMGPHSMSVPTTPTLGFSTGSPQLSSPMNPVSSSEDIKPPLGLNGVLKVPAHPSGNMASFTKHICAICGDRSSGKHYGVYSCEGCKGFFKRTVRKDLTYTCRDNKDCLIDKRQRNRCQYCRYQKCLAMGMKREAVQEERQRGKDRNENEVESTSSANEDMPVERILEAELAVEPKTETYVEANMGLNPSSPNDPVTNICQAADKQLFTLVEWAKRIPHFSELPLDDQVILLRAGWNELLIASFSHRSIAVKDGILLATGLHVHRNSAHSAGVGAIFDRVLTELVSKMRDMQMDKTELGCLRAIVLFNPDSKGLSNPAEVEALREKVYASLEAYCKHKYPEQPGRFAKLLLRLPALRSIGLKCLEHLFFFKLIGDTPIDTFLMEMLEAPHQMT

[6] = molecular target: T3, Nuclear receptor subfamily 1 group I member 3 (Homo sapiens, UniProt Q14994); assay: Agonist activity against human CAR in human HEK293T cells co-expressing pFR/pRL-Luc assessed as receptor activation at 10 uM incubated for 14 to 16 hrs by hybrid reporter gene assay relative to bexarotene; format: cell-based; settings: time 14-16 hrs
T3 sequence (Q14994 whole entry): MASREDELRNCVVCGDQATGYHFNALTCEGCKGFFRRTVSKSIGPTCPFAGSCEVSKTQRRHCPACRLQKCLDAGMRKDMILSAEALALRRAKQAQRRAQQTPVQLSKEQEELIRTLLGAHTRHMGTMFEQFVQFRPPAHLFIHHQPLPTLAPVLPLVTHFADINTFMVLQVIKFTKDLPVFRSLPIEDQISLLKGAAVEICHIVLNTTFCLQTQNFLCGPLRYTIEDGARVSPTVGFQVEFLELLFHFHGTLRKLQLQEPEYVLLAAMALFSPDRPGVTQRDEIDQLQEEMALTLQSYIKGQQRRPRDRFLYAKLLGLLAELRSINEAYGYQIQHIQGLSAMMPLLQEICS
Outline: (§3)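 Gal4 hybrid reporter assay in HEK293T cells, seeded 24 h before transfection (Lipofectamine LTX, Opti-MEM) with pFR-Luc, pRL-SV40 and pFA-CMV plasmid carrying the hinge region and LBD of the human receptor. After 5 h, compound added in 0.1% DMSO, with 0.1% DMSO alone as untreated control. Dual-Glo luciferase read after 14−16 h; firefly/renilla normalized; duplicates, ≥2 independent experiments.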

[7] = Half life in mouse at 10 mg/kg, po; format: ADME, organism-based; settings: in vivo; outline: as §1
[8] = Cmax in mouse at 10 mg/kg, po; format: ADME, organism-based; parameters: route oral, dose 10 mg/kg; settings: in vivo; outline: as §1
[9] = Aqueous solubility of compound in pH 8 phosphate buffer incubated for 1 hr by HPLC analysis; format: physicochemical
Outline: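 Solubility was measured with 3 mg compound in 2 mL 0.1 M phosphate buffer, pH 8, shaken 1 h at 37 °C. The mixture was pressed through a Uniprep filter and the dissolved compound in the filtrate quantified by HPLC against an external calibration; three independent experiments.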

[10] = molecular target: T4, Retinoic acid receptor RXR-alpha (Homo sapiens) (UniProt P19793); assay: Agonist activity at human RXRalpha transfected in human HEK293T cells co-expressing pFR/pRL-Luc at 30 uM incubated for 14 to 16 hrs by hybrid reporter gene assay; format: cell-based; settings: time 14-16 hrs; outline: as §3
T4 sequence (whole entry): T2 sequence (P19793 whole entry)

[11] = molecular target: T5, Retinoic acid receptor RXR-beta (Homo sapiens) (UniProt P28702); assay: Agonist activity at human RXRbeta transfected in human HEK293T cells co-expressing pFR/pRL-Luc at 30 uM incubated for 14 to 16 hrs by hybrid reporter gene assay; format: cell-based; settings: time 14-16 hrs; outline: as §3
T5 sequence (whole entry): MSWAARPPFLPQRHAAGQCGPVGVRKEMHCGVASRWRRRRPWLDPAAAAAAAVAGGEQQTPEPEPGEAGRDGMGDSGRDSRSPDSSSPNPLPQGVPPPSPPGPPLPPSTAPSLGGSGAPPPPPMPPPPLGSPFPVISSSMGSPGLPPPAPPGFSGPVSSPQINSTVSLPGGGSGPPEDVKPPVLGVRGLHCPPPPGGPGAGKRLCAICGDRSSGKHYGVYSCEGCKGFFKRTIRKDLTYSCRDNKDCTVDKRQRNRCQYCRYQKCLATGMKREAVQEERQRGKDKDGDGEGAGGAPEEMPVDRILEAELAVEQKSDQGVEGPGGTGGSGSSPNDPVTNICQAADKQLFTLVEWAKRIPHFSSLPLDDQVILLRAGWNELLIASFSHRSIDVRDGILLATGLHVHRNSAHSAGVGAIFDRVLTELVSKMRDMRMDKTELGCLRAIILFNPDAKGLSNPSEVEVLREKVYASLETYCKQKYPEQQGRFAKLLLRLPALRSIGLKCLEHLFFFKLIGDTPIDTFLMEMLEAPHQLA

[12] = molecular target: T5, Retinoic acid receptor RXR-beta (Homo sapiens); assay: Agonist activity at human RXRbeta transfected in human HEK293T cells co-expressing pFR/pRL-Luc incubated for 14 to 16 hrs by hybrid reporter gene assay; format: cell-based; settings: time 14-16 hrs
[13] = molecular target: T6, Retinoic acid receptor RXR-gamma (Homo sapiens) (UniProt P48443); assay: Agonist activity at human RXRgamma transfected in human HEK293T cells co-expressing pFR/pRL-Luc at 30 uM incubated for 14 to 16 hrs by hybrid reporter gene assay; format: cell-based; settings: time 14-16 hrs; outline: as §3
T6 sequence (whole entry): T1 sequence (P48443 whole entry)

[14] = molecular target: T4, Retinoic acid receptor RXR-alpha (Homo sapiens); assay: as §2; format: cell-based; settings: time 14-16 hrs
[15] = Cmax in po dosed rat; format: ADME, organism-based; parameters: route oral; settings: in vivo
[16] = Half life in po dosed rat; format: ADME, organism-based; settings: in vivo
HepG2 [17] = assay: Cytotoxicity against human HepG2 cells assessed as reduction in cell viability incubated for 48 hrs by WST-1 assay; settings: HepG2, 48 h

concentration at 3 h [1]: 35000 ng/mL
EC50 [2]: 1500 nM
Stabilty [4]: Stable
EC50 [5]: 300 nM
Activity [6]: 15%
SMILES: O=C(O)CCc1cc(-c2cc(Cl)cc(Cl)c2)n(-c2ccc(Cl)cc2)n1
Activity (HepG2 [3]): Non-Toxic

half-life [7]: > 3 h
Cmax [8]: 33000 ng/mL
solubility at 1 h ([9]; phosphate buffer, pH 8): 146 µg/mL (≈ 340 µM)
EC50 [2]: 50 nM
Stabilty [4]: Stable
EC50 [5]: 50 nM
Activity [6]: 4%
SMILES: O=C(O)CCc1nc(-c2ccccc2)c(-c2cc(C(F)(F)F)cc(C(F)(F)F)c2)o1
Activity (HepG2 [3]): Non-Toxic

Activity [10]: inactive
Activity [11]: inactive
Activity [12]: inactive
Activity [13]: inactive
Activity [14]: inactive
SMILES: CN(C)c1cccc(-c2oc(CCC(=O)O)nc2-c2ccccc2)c1

Cmax [15]: 600 ng/mL
solubility ([9]; buffer, pH 8, 1 h): 0.3 µg/mL (≈ 0.861 µM)
half-life [16]: 1.2 h
SMILES: C=C(c1ccc(C(=O)O)cc1)c1cc2c(cc1C)C(C)(C)CCC2(C)C [BEXAROTENE]
IC50 (HepG2 [17]): 20000 nM
